Laboratory results as given in PubChem BioAssay AID809 (SRMLSC, 2007).
pEC50: −log10 of the molar value. Calls of active or inactive are those of the source.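 How the source made its calls: active means EC50 for reversing nicotinamide-shortened yeast lifespan at or below a set limit; inactive means EC50 above that limit.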

System: S. cerevisiae DeaD BB579, nicotinamide rescue growth, OD615 48 h
Assay: BB579 yeast growth restoration under nicotinamide – S. cerevisiae, yeast lifespan extension project, dose response (AID 809)
In short: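 System: Saccharomyces cerevisiae DeaD strain BB579, log-phase cells | Buffer or medium: CSMM-D glucose restrictive medium | Timing: 4 h pre-incubation, 48 h exposure at 30 °C | Technique: OD615 absorbance | Evaluation: Culture growth as lifespan proxy | Compound: 0.078–10 µM compound, 0.5% DMSO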

## Cc1ccc2nc(N3C(=O)C(O)=C(C(=O)c4ccco4)C3c3cccs3)sc2c1 (centres undefined)
  pEC50: 5.18

## CCOC(=O)/C(=C/c1ccc(OC(=O)c2ccccc2)cc1)C(C)=O
  pEC50: 5.30

## CCC(=O)N1CCN(CCN=CC2=C(O)CC(c3cccs3)CC2=O)CC1 (centres undefined)
  pEC50: 5.00

## COc1ccc(/C(O)=C/C(=O)C(=O)Nc2c(C)n(C)n(-c3ccccc3)c2=O)cc1
  pEC50: 5.23

## CC(=O)Oc1ccccc1N1C(=O)c2ccc(C(=O)O)cc2C1=O
  EC50: > 10 µM (inactive)

## CC1CC(C)CN(S(=O)(=O)c2cccc(C(=O)N3C(=O)c4cccc(N)c4C3=O)c2)C1 (centres undefined)
  pEC50: 5.33

## COC(=O)C1=C(C(=O)OC)C(c2cc(Br)ccc2O)c2sc(=O)[nH]c2S1 (centres undefined)
  pEC50: 5.32

## CCOc1ccc(C2=NNC(c3cccs3)=Nc3ccc(OCC)cc32)cc1
  EC50: > 10 µM (inactive)

## CC(C)C(OC(=O)CN1C(=O)COc2ccccc21)C(=O)NC1CCCC1 (centres undefined)
  EC50: > 10 µM (inactive)

## Oc1ccc(NCc2ccccc2OCc2ccccc2F)cc1
  EC50: > 10 µM (inactive)

## CNC(=S)NC1CC2CCCC(C1)N2Cc1ccco1 (centres undefined)
  EC50: > 10 µM (inactive)

## N#CSCC(=O)N1c2ccccc2CCc2ccccc21
  pEC50: 5.06

## COc1ccc(/C=C/C(=O)C2C(=O)C=C(C)OC2=O)cc1O (centres undefined)
  pEC50: 5.13

## COc1ccc(-c2cc(C(F)(F)F)nc(S(C)(=O)=O)n2)cc1
  pEC50: 5.21

## CCCCCSc1nc2c(c(=O)[nH]c(=O)n2C)n1C
  EC50: > 10 µM (inactive)

## COc1ccc(N(C(=O)C(C)C)S(=O)(=O)c2ccc(Cl)cc2)cc1
  EC50: > 10 µM (inactive)

## Cc1cccc(N2C(=O)/C(=C\c3ccc(OC(F)F)cc3)c3ccccc3C2=O)c1
  EC50: > 10 µM (inactive)

## Cc1ccc(N/C(C(Cl)=C(Cl)Cl)=C(/Cl)[N+](=O)[O-])c(C)c1
  pEC50: 5.06

## O=C(NCc1ccco1)c1cc(C(=O)C2CCCCC2)c[nH]1
  EC50: > 10 µM (inactive)

## CN1CCC2(CC1)C(C#N)=C(N)NC(S)=C2C#N
  EC50: > 10 µM (inactive)

## CCN1C(=O)C(=Cc2ccc(C)s2)C(=O)N(CC)C1=S
  pEC50: 5.43

## O=C(Nc1scc(-c2ccc(F)cc2)c1C(=O)O)c1ccco1
  pEC50: 5.50

## COc1cc(Br)cc(-c2nc3c(c(=O)[nH]c(=O)n3Cc3ccccc3)n2C)c1O
  EC50: > 10 µM (inactive)

## O=c1[nH]c2ccccc2nc1C(Cl)c1ccccc1 (centres undefined)
  pEC50: 5.01

## COc1ccc(NC(=S)N2CCN(CCN=CC3=C(O)CC(c4ccccc4)CC3=O)CC2)cc1 (centres undefined)
  pEC50: 5.14

## COc1ccc(NCc2nc3ccccc3n2CCOc2ccccc2)cc1
  pEC50: 5.28

## CCn1ncc(/C=N/NC(=O)c2ccc3c(c2)OCO3)c1C
  EC50: > 10 µM (inactive)

## COc1cc(OC)cc(-c2nc3ccccc3c(=O)n2OC(=O)c2ccc(Br)cc2)c1
  pEC50: 5.21

## CC1CCCCN1C(=S)Nc1ccc2nc3n(c(=O)c2c1)CCCCC3 (centres undefined)
  pEC50: 5.06

## CCOC(=O)CC1=NN(c2ccccc2)C(=O)/C1=C\c1ccc(OC)cc1OC
  pEC50: 5.07

## CCCCC(=Nc1ccc(N)cc1)C1=C(O)C(C(=O)OC)C(C)(C)CC1=O (centres undefined)
  pEC50: 5.26

## O=C1C=CC2C(c3ccc4c(c3)OCO4)CC1N2Cc1ccccc1 (centres undefined)
  pEC50: 5.22

## CCCc1[nH]nc2c1C(c1ccc(Br)s1)C(C#N)=C(N)O2 (centres undefined)
  pEC50: 5.18

## CCCCN(CCCC)c1ccc(C(=O)c2ccccc2C(=O)O)c(O)c1
  pEC50: 5.17

## Cc1ccc(S(=O)(=O)C(C#N)c2nc3ccccc3nc2N2CCCC2)cc1 (centres undefined)
  EC50: > 10 µM (inactive)

## O=C(Oc1ccc2c(c1)OCO2)C12CC3CC(CC(C3)C1)C2
  EC50: > 10 µM (inactive)

## Cc1cc(N2C(=O)CC(Cc3ccccc3)C2=O)no1 (centres undefined)
  EC50: > 10 µM (inactive)

## CCc1oc2ccccc2c1C(=O)CCN1CCCCC1
  pEC50: 5.09

## COc1ccc(/C=C(\C#N)C(=O)N2CCOCC2)cc1Br
  pEC50: 5.06

## CCSc1nnc(NC(=O)C2(C)Cc3ccccc3C(=O)O2)s1 (centres undefined)
  pEC50: 5.19

## C/C(=N\NC(=O)c1ccccc1O)c1c(O)cc(C)oc1=O
  pEC50: 5.54

## Cc1ccsc1C(=O)Nc1nnc(-c2ccco2)o1
  pEC50: 5.03

## O=c1c(Cl)c(NCCCO)cnn1-c1nc2ccccc2[nH]1
  pEC50: 5.12

## Cc1ncc(C23CC4CC(CC(C4)C2)C3)[nH]1
  EC50: > 10 µM (inactive)
